TRPC6 activator: mouse TRPC6 channel activators, primary screen, cell-based, HEK293, membrane potential dye | Short transient receptor potential channel 6 (Mus musculus), Q61143 | HEK293-TRPC6 membrane potential dye fluorescence; hits give high values | B-score at 10 µM | hit rate 0.13% among 310,000 | AID 2550, 2010;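 active = B-score of the integrated fluorescence ratio above library mean plus 3 SD, and starting fluorescence ratio within library mean plus 5 SD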;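 note: higher score means more depolarization so channel activation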
Kir21 block: inhibitors of mouse Kir2.1 inward-rectifier potassium channel; hit rate 0.85% among 310,000; Inward rectifier potassium channel 2 (Mus musculus), P35561; AID 1672, 2009; B-score at 10 µM; HEK293-Kir2.1, FluxOR thallium flux fluorescence; hits give low values;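 active = fluorescence ratio B-score at or below minus 3 SD of library scores, with starting-brightness B-score within 2 SD, cut at about -4.2 in these data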;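 note: channel flux triggered by added potassium and thallium sulfate stimulus; B-score of peak minus minimum fluorescence over baseline after thallium stimulus; more negative B-score means stronger Kir2.1 block with less thallium influx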
TRPC4 block: inhibitors of mouse TRPC4 channel, primary screen, Fluo4 calcium, HEK293 TRPC4beta/mu-opioid cells | Short transient receptor potential channel 4 (Mus musculus), Q9QUQ5 | DAMGO-evoked Fluo4 calcium flux; hits give low values | B-score at 10 µM | hit rate 0.39% among 300,000;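 active = B-score over 3 SD under the library average, no early fluorescence shift, positive overall ratio signal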
Target sequence (Q9QUQ5 whole entry, looked up): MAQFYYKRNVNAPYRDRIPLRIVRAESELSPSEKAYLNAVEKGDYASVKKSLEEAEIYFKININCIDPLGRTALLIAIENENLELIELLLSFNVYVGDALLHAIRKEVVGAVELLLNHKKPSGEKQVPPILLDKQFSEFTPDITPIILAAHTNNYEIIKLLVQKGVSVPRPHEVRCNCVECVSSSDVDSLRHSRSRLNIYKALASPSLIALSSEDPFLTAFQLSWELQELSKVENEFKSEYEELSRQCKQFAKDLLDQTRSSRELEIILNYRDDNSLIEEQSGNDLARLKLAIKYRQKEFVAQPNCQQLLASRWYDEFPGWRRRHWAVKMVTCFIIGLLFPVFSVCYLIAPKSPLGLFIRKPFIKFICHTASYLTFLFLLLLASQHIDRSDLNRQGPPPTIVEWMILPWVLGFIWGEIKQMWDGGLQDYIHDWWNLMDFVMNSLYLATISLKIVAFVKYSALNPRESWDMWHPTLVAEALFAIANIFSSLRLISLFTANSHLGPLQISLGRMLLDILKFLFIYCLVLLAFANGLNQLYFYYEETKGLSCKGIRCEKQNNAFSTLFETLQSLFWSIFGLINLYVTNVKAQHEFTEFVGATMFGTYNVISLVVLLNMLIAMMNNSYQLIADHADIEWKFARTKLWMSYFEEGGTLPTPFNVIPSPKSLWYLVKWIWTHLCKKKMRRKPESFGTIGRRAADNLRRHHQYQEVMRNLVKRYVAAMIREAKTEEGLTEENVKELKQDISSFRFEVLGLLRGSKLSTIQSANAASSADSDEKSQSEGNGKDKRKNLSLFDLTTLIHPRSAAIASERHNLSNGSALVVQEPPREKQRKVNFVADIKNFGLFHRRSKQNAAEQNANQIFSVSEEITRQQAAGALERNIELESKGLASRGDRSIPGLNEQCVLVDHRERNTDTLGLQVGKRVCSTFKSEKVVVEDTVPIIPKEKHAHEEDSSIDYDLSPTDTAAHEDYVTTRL
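Assay system – HEK293 line stably carrying TRPC4beta and mu-opioid receptor · Doses – single dose · Detection – Fluo4 calcium-dye fluorescence, kinetic read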
TRPC6 inhibitor: mouse TRPC6 channel inhibitors, primary screen, cell-based, HEK293, membrane potential dye | hit rate 1.1% among 310,000 | ACh-evoked depolarization; hits give low values | B-score at 10 µM;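 active = B-score under library mean minus 3 SD, initial fluorescence not abnormally high, positive integrated signal ratio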;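 note: B-score derived from integrated fluorescence ratio over the kinetic read; more negative B-score means stronger inhibition of depolarization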
TRPC4 potent: positive allosteric modulators of TRPC4, primary screen, cell-based, mouse TRPC4beta, HEK293 mu-opioid, Fluo-4 calcium; DAMGO EC20, Fluo-4 Ca2+ flux; hits give high values; hit rate 0.42% among 310,000; B-score at 10 µM; AID 2227, 2009; Short transient receptor potential channel 4 (Mus musculus), Q9QUQ5;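 active = B-score of calcium response area above 5 SD of library B-scores, with initial fluorescence ratio within 5 SD of library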
TRPC4 agonist: activators of mouse TRPC4 channel, primary screen, Fluo4 calcium, HEK293 TRPC4beta/mu-opioid cells; Short transient receptor potential channel 4 (Mus musculus), Q9QUQ5; Fluo4 calcium fluorescence; hits give high values; AID 2237, 2010; hit rate 0.49% among 310,000; B-score at 10 µM;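 active = B-score above 5 SD of library B-scores, and initial fluorescence ratio not above library mean plus 5 SD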;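 note: positive B-score marks a calcium rise read as TRPC4 activation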
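System – HEK293 cells stably co-expressing mouse TRPC4beta and mu-opioid receptor · Signal – Fluo4 calcium-sensitive dye fluorescence, kinetic, 1 Hz baseline · Benchmarks – buffer (low) and maximal DAMGO (high) · Read-out – B score of integrated fluorescence ratio per well · Incubation – dye loading 45 min room temperature, 110 s kinetic read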
Hits are given with their value; . = inactive. A selection: hits, their analogues and other compounds. The true share with any hit is near 2.9%.

SMILES	TRPC6 activator	Kir21 block	TRPC4 block	TRPC6 inhibitor	TRPC4 potent	TRPC4 agonist
CCOC(=O)c1c(NC(=O)CSc2nnnn2-c2ccccc2)sc2c1CC(C)(C)NC2(C)C	.	.	.	.	.	.
CN1CCCC1CCNC1C2CC3CC(C2)CC1C3 (configuration not stated)	.	-4.7	.	.	.	.
O=C(CNS(=O)(=O)c1cccs1)N1CCc2ccccc2C1	.	.	.	.	.	.
COCCCn1c(=NC(=O)c2ccncc2)c(C#N)cc2c(=O)n3cccc(C)c3nc21	.	.	.	.	.	.
Cc1ccc(S(=O)(=O)N2CCN(C(=O)c3sccc3-c3ccccc3)CC2)cc1	.	.	.	.	.	.
O=C(CN1CCOCC1)Nc1ccccc1Sc1ccc(Cl)cc1	.	-5.2	.	.	.	.
Cc1ccccc1-c1nn(-c2ccc(F)cc2F)cc1CNC1CC1	.	.	.	.	.	.
C=CCn1c(SCc2n[nH]c(=S)n2-c2ccccc2)nnc1-c1ccccc1	.	.	.	.	11	.
COc1ccc(S(=O)(=O)N2CCC(C(=O)NCc3ccncc3)CC2)cc1OC	.	.	.	.	.	.
O=C(NC1=NCCS1)c1ccccc1OCc1ccccc1Cl	.	.	.	.	.	.
COc1ccc(Nc2c3c(nc4ccccc24)CCC3)c(OC)c1	.	.	-5	.	.	.
COc1ccccc1CNCc1cccc(Oc2ccccc2)c1	.	-8.8	.	.	.	.
CNS(=O)(=O)c1cccc(C(=O)OCC(=O)c2c(N)n(C)c(=O)n(C)c2=O)c1	.	.	.	.	.	.
Cn1c(NCc2ccccc2Cl)nc2ccccc21	.	.	.	.	.	.
CN1CCN(c2ccc(Cl)cc2NC(=O)/C=C/c2cccc(F)c2)CC1	.	.	.	.	31	.
COc1cc(C(=O)NC2CC(C)(C)CC(C)(C)C2)ccc1OC1CCN(C(C)=O)CC1	.	.	.	.	.	.
CCc1ccc(NC2=NCC(c3ccccc3)S2)cc1 (configuration not stated)	.	.	.	.	12	.
C/C(CCc1ccc2c(c1)OCO2)=N\N=C1\NC(=O)CC(C(=O)Nc2ccccc2F)S1 (configuration not stated)	.	.	.	.	.	.
CCNC(=O)N1c2ccc(OCC)cc2C(C)=CC1(C)C	.	.	-7	.	.	.
COc1ccc(OCc2cc(C(=O)NCCN3CCCc4ccccc43)no2)c(Cl)c1	.	.	.	.	.	.
c1ccc2c(N3CCCCCC3)nc(-c3ccncc3)nc2c1	.	.	.	.	.	.
CC1CN=C(N(C(=S)Nc2ccccc2)c2cccc(C(F)(F)F)c2)S1 (configuration not stated)	.	.	.	.	.	.
COc1ccc(Br)cc1CNC(C)c1ccccc1 (configuration not stated)	.	-4.4	-6	.	.	.
Cc1ccc(-n2nnnc2-c2ccccc2)cc1	.	.	.	.	.	.
COc1ccccc1NC(=O)CSc1nnnn1-c1ccccc1F	.	.	.	.	.	73
SMILES	TRPC6 activator	Kir21 block	TRPC4 block	TRPC6 inhibitor	TRPC4 potent	TRPC4 agonist
O=C(/C=C/c1ccco1)NCC1COc2ccccc2O1 (configuration not stated)	.	.	.	.	.	.
O=[N+]([O-])c1ccc(Sc2nccn2Cc2ccccc2)cc1	.	-5	.	.	.	.
O=C(CSc1ncn[nH]1)NCCC(c1ccccc1)c1ccccc1	.	-5.2	.	.	.	.
CCc1nnc(NC(=O)CSc2nnc(-c3ccccc3OC)n2-c2ccc(C)cc2)s1	.	.	.	.	.	.
OC(COc1ccc2ccccc2c1)Cn1ccnc1 (configuration not stated)	.	.	.	.	11	.
CCN(C(=O)COC(=O)CNS(=O)(=O)c1ccc(SC)c([N+](=O)[O-])c1)C1CCCCC1	.	.	.	.	.	.

Screens (PubChem)
